Source: PMC2828288 (Journal of medicinal chemistry, 2010)
Like-named read-outs stand apart in the source and are kept apart here.

Key:
[1] = system: serine hydrolases in the mouse brain membrane proteome; format: biochemical; conditions: competitive ABPP
How it was run: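 Mouse brain tissue Dounce-homogenized in PBS pH 7.5, spun at 1,400 × g for 5 min, then at 64,000 × g for 45 min; the membrane pellet was resuspended in PBS by sonication. Proteome at 1 mg/ml was preincubated with test compound at the indicated concentrations for 30 min at 37 °C. FP-rhodamine (1 μM final) was then added for 30 min at 25 °C, followed by SDS-PAGE and in-gel fluorescence scanning.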

FAAH [2] = target: T1, FAAH (Mus musculus, UniProt O08914); experiment: FAAH activity after in vivo administration to mice; conditions: administration to mice at doses that reduced MAGL activity; data not shown
T1 sequence (O08914 1-579): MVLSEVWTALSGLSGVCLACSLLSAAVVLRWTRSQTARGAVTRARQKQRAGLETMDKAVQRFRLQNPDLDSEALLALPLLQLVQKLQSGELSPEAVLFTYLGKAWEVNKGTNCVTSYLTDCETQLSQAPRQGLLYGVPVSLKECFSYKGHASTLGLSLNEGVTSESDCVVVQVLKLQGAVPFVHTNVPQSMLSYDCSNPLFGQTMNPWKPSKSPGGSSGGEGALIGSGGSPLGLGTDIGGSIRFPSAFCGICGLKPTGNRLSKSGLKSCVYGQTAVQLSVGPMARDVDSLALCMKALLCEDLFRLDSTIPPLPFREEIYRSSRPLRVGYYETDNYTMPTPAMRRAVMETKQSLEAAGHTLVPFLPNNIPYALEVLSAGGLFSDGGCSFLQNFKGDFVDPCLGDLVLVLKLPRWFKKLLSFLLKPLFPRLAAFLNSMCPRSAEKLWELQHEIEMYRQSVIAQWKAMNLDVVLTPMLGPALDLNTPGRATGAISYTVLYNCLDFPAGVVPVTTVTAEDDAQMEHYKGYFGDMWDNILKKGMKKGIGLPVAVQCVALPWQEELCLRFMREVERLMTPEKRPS

MAGL [3] = experiment: Competitive ABPP; format: biochemical, mouse; conditions: brain proteome
total brain 2-AG levels = conditions: upon administration to mice; cited from earlier work
NTE [4] = target: T2, NTE (Mus musculus, UniProt Q3TRM4); experiment: NTE activity after in vivo administration to mice; conditions: 20 mg/kg, i.p., data not shown
T2 sequence (Q3TRM4 1-1355): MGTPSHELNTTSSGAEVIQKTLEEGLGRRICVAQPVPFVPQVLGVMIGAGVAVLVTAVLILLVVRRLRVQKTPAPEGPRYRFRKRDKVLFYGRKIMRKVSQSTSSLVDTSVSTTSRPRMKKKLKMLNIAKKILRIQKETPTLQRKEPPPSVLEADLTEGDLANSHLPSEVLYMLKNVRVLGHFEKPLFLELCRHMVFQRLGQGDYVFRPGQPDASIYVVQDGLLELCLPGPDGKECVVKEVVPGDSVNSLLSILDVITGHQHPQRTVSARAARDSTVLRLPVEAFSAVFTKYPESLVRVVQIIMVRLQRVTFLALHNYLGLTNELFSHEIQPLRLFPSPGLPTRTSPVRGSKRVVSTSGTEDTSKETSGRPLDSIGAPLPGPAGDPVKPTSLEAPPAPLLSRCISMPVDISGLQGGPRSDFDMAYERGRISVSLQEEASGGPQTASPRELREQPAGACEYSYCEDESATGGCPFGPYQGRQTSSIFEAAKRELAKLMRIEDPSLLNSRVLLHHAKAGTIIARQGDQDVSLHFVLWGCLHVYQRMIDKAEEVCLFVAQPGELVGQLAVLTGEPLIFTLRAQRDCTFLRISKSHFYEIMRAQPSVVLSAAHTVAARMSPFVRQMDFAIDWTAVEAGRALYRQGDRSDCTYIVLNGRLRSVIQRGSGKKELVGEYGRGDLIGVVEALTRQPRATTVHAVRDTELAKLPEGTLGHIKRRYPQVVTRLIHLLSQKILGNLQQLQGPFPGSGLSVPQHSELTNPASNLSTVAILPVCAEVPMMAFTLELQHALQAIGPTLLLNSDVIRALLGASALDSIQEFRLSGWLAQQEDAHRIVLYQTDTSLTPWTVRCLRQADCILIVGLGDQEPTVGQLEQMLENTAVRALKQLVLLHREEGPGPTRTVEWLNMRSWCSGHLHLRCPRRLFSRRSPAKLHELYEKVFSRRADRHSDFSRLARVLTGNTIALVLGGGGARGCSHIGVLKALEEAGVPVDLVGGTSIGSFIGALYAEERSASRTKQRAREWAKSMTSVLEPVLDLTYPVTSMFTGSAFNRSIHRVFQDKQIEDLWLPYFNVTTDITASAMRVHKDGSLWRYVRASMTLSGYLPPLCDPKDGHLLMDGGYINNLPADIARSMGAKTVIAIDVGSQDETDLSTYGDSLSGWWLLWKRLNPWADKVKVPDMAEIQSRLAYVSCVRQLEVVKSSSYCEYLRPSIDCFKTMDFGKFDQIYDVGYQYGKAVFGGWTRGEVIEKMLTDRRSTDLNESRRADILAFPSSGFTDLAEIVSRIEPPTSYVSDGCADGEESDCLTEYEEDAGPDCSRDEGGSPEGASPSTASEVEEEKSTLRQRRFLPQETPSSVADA

MAGL [5] = conditions: mice, 20 mg/kg intraperitoneally, or 100 mg/kg orally; cited from earlier work
NTE [6] = target: T2, NTE; conditions: mice, 20 mg/kg intraperitoneally, or 100 mg/kg orally; cited from earlier work
FAAH [7] = target: T1, FAAH; conditions: mice, 20 mg/kg intraperitoneally, or 100 mg/kg orally; cited from earlier work
[8] = mice, 20 mg/kg i.p. daily for 6 days; cited from earlier work

Structure (SMILES): COc1ccc(C(O)(c2ccc(OC)cc2)C2CCN(C(=O)Oc3ccc([N+](=O)[O-])cc3)C2)cc1 (stereo not drawn) [Compound 15, 4-nitrophenyl 3-(hydroxybis(4-methoxyphenyl)methyl)pyrrolidine-1-carboxylate]
- activity against FAAH, MAGL and other serine hydrolases [1]: inactive

Structure (SMILES): COc1ccc(C(O)(c2ccc(OC)cc2)C2CCN(C(=O)Oc3ccc([N+](=O)[O-])cc3)CC2)cc1 [Compound 6]
- FAAH activity in vivo (FAAH [2]): significantly blocked FAAH activity

Structure (SMILES): CN(C(=O)Oc1ccc([N+](=O)[O-])cc1)C(c1ccccc1)c1ccccc1 [Compound 9b, 4-nitrophenyl benzhydryl(methyl)carbamate]
- activity against FAAH, MAGL and other serine hydrolases [1]: inactive

Structure (SMILES): COc1ccc(C(O)(c2ccc(OC)c(OC)c2)C2CCN(C(=O)Oc3ccc([N+](=O)[O-])cc3)CC2)cc1OC [Compound 33c, 4-nitrophenyl 4-(bis(3,4-dimethoxyphenyl)(hydroxy)methyl)piperidine-1-carboxylate]
- Selectivity (MAGL [3]; MAGL over FAAH (ratio of IC50s)): >38
- selectivity for MAGL over FAAH (MAGL [3]): 40–400 fold

Structure (SMILES): O=C(Oc1ccc([N+](=O)[O-])cc1)N1CCC(C(O)(c2ccc3c(c2)OCO3)c2ccc3c(c2)OCO3)CC1 [Compound 1, 4-nitrophenyl 4-(dibenzo[d][1,3]dioxol-5-yl(hydroxy)methyl)piperidine-1-carboxylate]
- elevation of total brain 2-AG levels (total brain 2-AG levels): > 8 fold

Structure (SMILES): O=C(Oc1ccc([N+](=O)[O-])cc1)N1CCN(Cc2cccc(Oc3cc(Cl)cc(Cl)c3)c2)CC1 [Compound 36q, 4-nitrophenyl 4-(3-(3,5-dichlorophenoxy)benzyl)piperazine-1-carboxylate]
- activity against FAAH, MAGL and other serine hydrolases [1]: unable to inhibit any of the hydrolases

Structure (SMILES): COc1ccccc1C(O)(c1ccccc1OC)C1CCN(C(=O)Oc2ccc([N+](=O)[O-])cc2)CC1 [Compound 33b, 4-nitrophenyl 4-(hydroxybis(2-methoxyphenyl)methyl)piperidine-1-carboxylate]
- selectivity for MAGL over FAAH (MAGL [3]): ~ 10 fold

Structure (SMILES): O=C(Oc1ccc([N+](=O)[O-])cc1)N1CCN(C(c2ccc(F)cc2)c2ccc(F)cc2)CC1 [Compound 5]
- FAAH activity in vivo (FAAH [2]): significantly blocked FAAH activity

Structure (SMILES): CN(CCC(c1ccccc1)c1ccccc1)C(=O)Oc1ccc([N+](=O)[O-])cc1 [Compound 9a, 4-nitrophenyl 3,3-diphenylpropyl(methyl)carbamate]
- activity against FAAH, MAGL and other serine hydrolases [1]: inactive

Structure (SMILES): O=C(Oc1ccc([N+](=O)[O-])cc1)N1CCN(Cc2ccc(-c3ccccc3)s2)CC1 [Compound 36h, 4-nitrophenyl 4-((5-phenylthiophen-2-yl)methyl)piperazine-1-carboxylate]
- NTE inhibition in vivo (NTE [4]): inhibited NTE

Structure (SMILES): O=C(Oc1ccc([N+](=O)[O-])cc1)N1CCN(Cc2cccc(Oc3ccccc3)c2)CC1 [Compound 2]
- MAGL blockade in vivo (MAGL [5]): completely blocked
- NTE inhibition in vivo (NTE [6]): no inhibition of NTE was observed
- FAAH blockade in vivo (FAAH [7]): completely blocked
- death or overt signs of discomfort on chronic administration [8]: did not produce death or overt signs of discomfort
